In ChEMBL document CHEMBL4689842, “EUbOPEN Chemogenomics Library wave 1” (2021):

Tested on: Fibroblast
Test: Multiplex assay against human fibroblast
Format: toxicity, cell-based
Method in brief: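 Hoechst33342, BioTracker Green Microtubule Cytoskeleton Dye, MitoTracker Red and Annexin V Alexa Fluor 680 were added to live cells at seeding, and imaging on a CQ1 microscope at 37°C and 5% CO2 followed compound addition. Gating by CellPathfinder machine learning separated cells into Hoechst high-intensity objects or normal cells, then normal cells into healthy, pyknosed or fragmented nuclei, then pyknosed cells into mitotic or apoptotic. Per cents of healthy-nucleus cells are reported for the tubulin, mitochondrial-mass and membrane-permeability phenotypes.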

[1] = 12 h, 1 µM, compound concentration 1 uM, replicate 1
[2] = 12 h, 1 µM, compound concentration 1 uM, replicate 2
[3] = 12 h, 10 µM, compound concentration 10 uM, replicate 1
[4] = 12 h, 10 µM, compound concentration 10 uM, replicate 2
[5] = 24 h, 1 µM, compound concentration 1 uM, replicate 1
[6] = 24 h, 1 µM, compound concentration 1 uM, replicate 2
[7] = 24 h, 10 µM, compound concentration 10 uM, replicate 1
[8] = 24 h, 10 µM, compound concentration 10 uM, replicate 2
[9] = 48 h, 1 µM, compound concentration 1 uM, replicate 1
[10] = 48 h, 1 µM, compound concentration 1 uM, replicate 2
[11] = 48 h, 10 µM, compound concentration 10 uM, replicate 1
[12] = 48 h, 10 µM, compound concentration 10 uM, replicate 2

C=CC(=O)Nc1cccc(Sc2nc(Nc3ccc(N4CCN(C)CC4)cc3)ncc2Cl)c1
Population Apoptotic (%) [1]: 35%
Population Fragmented Nuclei (%) [1]: 28%
Population Healthy Nuclei (%) [1]: 17%
Population Hoechst High Intensity Objects (%) [1]: 13%
Population Membrane Permeable-Phenotype (%) [1]: 5%
Population Mitochondria Different-Phenotype (%) [1]: 50%
Population Mitotic Cells (%) [1]: 65%
Population Normal (%) [1]: 86%
Population Pyknosed Nuclei (%) [1]: 53%
Population Tubulin-Different-Phenotype (%) [1]: 50%
Total Cell Count [1]: 130
Population Apoptotic (%) [2]: 69%
Population Fragmented Nuclei (%) [2]: 48%
Population Healthy Nuclei (%) [2]: 6%
Population Hoechst High Intensity Objects (%) [2]: 20%
Population Membrane Permeable-Phenotype (%) [2]: 0%
Population Mitochondria Different-Phenotype (%) [2]: 33%
Population Mitotic Cells (%) [2]: 30%
Population Normal (%) [2]: 79%
Population Pyknosed Nuclei (%) [2]: 46%
Population Tubulin-Different-Phenotype (%) [2]: 66%
Total Cell Count [2]: 63
Population Apoptotic (%) [3]: 79%
Population Fragmented Nuclei (%) [3]: 34%
Population Healthy Nuclei (%) [3]: 49%
Population Hoechst High Intensity Objects (%) [3]: 15%
Population Membrane Permeable-Phenotype (%) [3]: 6%
Population Mitochondria Different-Phenotype (%) [3]: 5%
Population Mitotic Cells (%) [3]: 20%
Population Normal (%) [3]: 84%
Population Pyknosed Nuclei (%) [3]: 15%
Population Tubulin-Different-Phenotype (%) [3]: 9%
Total Cell Count [3]: 290
Population Apoptotic (%) [4]: 100%
Population Fragmented Nuclei (%) [4]: 62%
Population Healthy Nuclei (%) [4]: 36%
Population Hoechst High Intensity Objects (%) [4]: 33%
Population Membrane Permeable-Phenotype (%) [4]: 7%
Population Mitochondria Different-Phenotype (%) [4]: 7%
Population Mitotic Cells (%) [4]: 0%
Population Normal (%) [4]: 66%
Population Pyknosed Nuclei (%) [4]: 1%
Population Tubulin-Different-Phenotype (%) [4]: 25%
Total Cell Count [4]: 116
Population Apoptotic (%) [5]: 74%
Population Fragmented Nuclei (%) [5]: 53%
Population Healthy Nuclei (%) [5]: 6%
Population Hoechst High Intensity Objects (%) [5]: 7%
Population Mitochondria Different-Phenotype (%) [5]: 57%
Population Mitotic Cells (%) [5]: 25%
Population Normal (%) [5]: 92%
Population Pyknosed Nuclei (%) [5]: 40%
Population Tubulin-Different-Phenotype (%) [5]: 71%
Total Cell Count [5]: 126
Population Apoptotic (%) [6]: 90%
Population Fragmented Nuclei (%) [6]: 70%
Population Healthy Nuclei (%) [6]: 5%
Population Hoechst High Intensity Objects (%) [6]: 23%
Population Membrane Permeable-Phenotype (%) [6]: 0%
Population Mitochondria Different-Phenotype (%) [6]: 0%
Population Mitotic Cells (%) [6]: 10%
Population Normal (%) [6]: 76%
Population Pyknosed Nuclei (%) [6]: 25%
Population Tubulin-Different-Phenotype (%) [6]: 50%
Total Cell Count [6]: 52
Population Apoptotic (%) [7]: 80%
Population Fragmented Nuclei (%) [7]: 34%
Population Healthy Nuclei (%) [7]: 50%
Population Hoechst High Intensity Objects (%) [7]: 17%
Population Membrane Permeable-Phenotype (%) [7]: 5%
Population Mitochondria Different-Phenotype (%) [7]: 5%
Population Mitotic Cells (%) [7]: 20%
Population Normal (%) [7]: 82%
Population Pyknosed Nuclei (%) [7]: 14%
Population Tubulin-Different-Phenotype (%) [7]: 11%
Total Cell Count [7]: 285
Population Apoptotic (%) [8]: 0%
Population Fragmented Nuclei (%) [8]: 65%
Population Healthy Nuclei (%) [8]: 34%
Population Hoechst High Intensity Objects (%) [8]: 34%
Population Membrane Permeable-Phenotype (%) [8]: 20%
Population Mitochondria Different-Phenotype (%) [8]: 4%
Population Mitotic Cells (%) [8]: 0%
Population Normal (%) [8]: 65%
Population Pyknosed Nuclei (%) [8]: 0%
Population Tubulin-Different-Phenotype (%) [8]: 16%
Total Cell Count [8]: 111

CNC(=O)Nc1ccc(-c2nc(N3CC4CCC(C3)O4)c3cnn(C4CCC5(CC4)OCCO5)c3n2)cc1
Population Apoptotic (%) [1]: 47%
Population Fragmented Nuclei (%) [1]: 38%
Population Healthy Nuclei (%) [1]: 32%
Population Hoechst High Intensity Objects (%) [1]: 14%
Population Membrane Permeable-Phenotype (%) [1]: 29%
Population Mitochondria Different-Phenotype (%) [1]: 4%
Population Mitotic Cells (%) [1]: 52%
Population Normal (%) [1]: 85%
Population Pyknosed Nuclei (%) [1]: 28%
Population Tubulin-Different-Phenotype (%) [1]: 54%
Total Cell Count [1]: 85
Population Apoptotic (%) [2]: 0%
Population Fragmented Nuclei (%) [2]: 28%
Population Healthy Nuclei (%) [2]: 55%
Population Hoechst High Intensity Objects (%) [2]: 10%
Population Membrane Permeable-Phenotype (%) [2]: 5%
Population Mitochondria Different-Phenotype (%) [2]: 13%
Population Mitotic Cells (%) [2]: 100%
Population Normal (%) [2]: 89%
Population Pyknosed Nuclei (%) [2]: 16%
Population Tubulin-Different-Phenotype (%) [2]: 18%
Total Cell Count [2]: 54
Population Apoptotic (%) [3]: 50%
Population Fragmented Nuclei (%) [3]: 28%
Population Healthy Nuclei (%) [3]: 29%
Population Hoechst High Intensity Objects (%) [3]: 16%
Population Membrane Permeable-Phenotype (%) [3]: 30%
Population Mitochondria Different-Phenotype (%) [3]: 15%
Population Mitotic Cells (%) [3]: 50%
Population Normal (%) [3]: 83%
Population Pyknosed Nuclei (%) [3]: 41%
Population Tubulin-Different-Phenotype (%) [3]: 96%
Total Cell Count [3]: 104
Population Apoptotic (%) [4]: 25%
Population Fragmented Nuclei (%) [4]: 13%
Population Healthy Nuclei (%) [4]: 54%
Population Hoechst High Intensity Objects (%) [4]: 6%
Population Membrane Permeable-Phenotype (%) [4]: 36%
Population Mitochondria Different-Phenotype (%) [4]: 75%
Population Mitotic Cells (%) [4]: 75%
Population Normal (%) [4]: 93%
Population Pyknosed Nuclei (%) [4]: 32%
Total Cell Count [4]: 107
Population Apoptotic (%) [5]: 38%
Population Fragmented Nuclei (%) [5]: 30%
Population Healthy Nuclei (%) [5]: 33%
Population Hoechst High Intensity Objects (%) [5]: 20%
Population Membrane Permeable-Phenotype (%) [5]: 25%
Population Mitochondria Different-Phenotype (%) [5]: 10%
Population Mitotic Cells (%) [5]: 61%
Population Normal (%) [5]: 79%
Population Pyknosed Nuclei (%) [5]: 35%
Population Tubulin-Different-Phenotype (%) [5]: 60%
Total Cell Count [5]: 74
Population Apoptotic (%) [6]: 25%
Population Fragmented Nuclei (%) [6]: 19%
Population Healthy Nuclei (%) [6]: 64%
Population Hoechst High Intensity Objects (%) [6]: 18%
Population Membrane Permeable-Phenotype (%) [6]: 8%
Population Mitochondria Different-Phenotype (%) [6]: 6%
Population Mitotic Cells (%) [6]: 75%
Population Normal (%) [6]: 81%
Population Pyknosed Nuclei (%) [6]: 16%
Population Tubulin-Different-Phenotype (%) [6]: 23%
Total Cell Count [6]: 55
Population Apoptotic (%) [7]: 77%
Population Fragmented Nuclei (%) [7]: 28%
Population Healthy Nuclei (%) [7]: 35%
Population Hoechst High Intensity Objects (%) [7]: 18%
Population Membrane Permeable-Phenotype (%) [7]: 25%
Population Mitochondria Different-Phenotype (%) [7]: 37%
Population Mitotic Cells (%) [7]: 22%
Population Normal (%) [7]: 81%
Population Pyknosed Nuclei (%) [7]: 35%
Population Tubulin-Different-Phenotype (%) [7]: 88%
Total Cell Count [7]: 93
Population Apoptotic (%) [8]: 41%
Population Fragmented Nuclei (%) [8]: 8%
Population Healthy Nuclei (%) [8]: 42%
Population Hoechst High Intensity Objects (%) [8]: 6%
Population Membrane Permeable-Phenotype (%) [8]: 44%
Population Mitochondria Different-Phenotype (%) [8]: 84%
Population Mitotic Cells (%) [8]: 58%
Population Normal (%) [8]: 93%
Population Pyknosed Nuclei (%) [8]: 49%
Population Tubulin-Different-Phenotype (%) [8]: 96%
Total Cell Count [8]: 90
Population Apoptotic (%) [9]: 33%
Population Fragmented Nuclei (%) [9]: 42%
Population Healthy Nuclei (%) [9]: 37%
Population Hoechst High Intensity Objects (%) [9]: 19%
Population Membrane Permeable-Phenotype (%) [9]: 13%
Population Mitochondria Different-Phenotype (%) [9]: 8%
Population Mitotic Cells (%) [9]: 66%
Population Normal (%) [9]: 80%
Population Pyknosed Nuclei (%) [9]: 19%
Population Tubulin-Different-Phenotype (%) [9]: 43%
Total Cell Count [9]: 76
Population Apoptotic (%) [10]: 75%
Population Fragmented Nuclei (%) [10]: 33%
Population Healthy Nuclei (%) [10]: 61%
Population Hoechst High Intensity Objects (%) [10]: 12%
Population Membrane Permeable-Phenotype (%) [10]: 10%
Population Mitochondria Different-Phenotype (%) [10]: 2%
Population Mitotic Cells (%) [10]: 25%
Population Normal (%) [10]: 87%
Population Pyknosed Nuclei (%) [10]: 5%
Population Tubulin-Different-Phenotype (%) [10]: 10%
Total Cell Count [10]: 88
Population Apoptotic (%) [11]: 50%
Population Fragmented Nuclei (%) [11]: 42%
Population Healthy Nuclei (%) [11]: 37%
Population Hoechst High Intensity Objects (%) [11]: 19%
Population Membrane Permeable-Phenotype (%) [11]: 19%
Population Mitochondria Different-Phenotype (%) [11]: 61%
Population Mitotic Cells (%) [11]: 50%
Population Normal (%) [11]: 80%
Population Pyknosed Nuclei (%) [11]: 20%
Population Tubulin-Different-Phenotype (%) [11]: 80%
Total Cell Count [11]: 87
Population Apoptotic (%) [12]: 33%
Population Fragmented Nuclei (%) [12]: 48%
Population Healthy Nuclei (%) [12]: 49%
Population Hoechst High Intensity Objects (%) [12]: 9%
Population Membrane Permeable-Phenotype (%) [12]: 18%
Population Mitochondria Different-Phenotype (%) [12]: 12%
Population Mitotic Cells (%) [12]: 66%
Population Normal (%) [12]: 90%
Population Pyknosed Nuclei (%) [12]: 2%
Population Tubulin-Different-Phenotype (%) [12]: 92%
Total Cell Count [12]: 122
